Test results: ChEMBL document CHEMBL1157589, “Antifungal 3,5-disubstituted furanones: From 5-acyloxymethyl to 5-alkylidene derivatives” (Bioorg Med Chem, 2010); call rule not given here
≈ marks a conversion by molar mass, not a printed value.

test system: Candida albicans; assay: Antifungal activity against Candida albicans ATCC 90028 after 48 hrs by microdilution method; type: functional; settings: ATCC 90028, 48 h
Outline: (§1)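 Yeasts held on Sabouraud dextrose agar. MIC by NCCLS M27-A broth microdilution in RPMI 1640 with L-glutamine, buffered with 0.165 M MOPS to pH 7.0. Compounds in DMSO (≤2% final), twofold dilutions 500–0.48. Final inoculum 5 × 10³ ± 0.2 cfu mL⁻¹. Incubated at 35 °C; absorbance at 540 nm read at 24 and 48 h. MIC is 80% growth inhibition versus control; run twice in duplicate.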

Row | MIC80 [µM] | SMILES
1 | > 500 | C/C=C1/C=C(c2ccc(Br)cc2)C(=O)O1
2 | 500 (≈ 120 µg/mL) | O=C1OCC=C1c1ccc(Br)cc1

test system: Clavispora lusitaniae; assay: Antifungal activity against Candida lusitaniae 2446/I after 24 hrs by microdilution method; type: functional; settings: not given; outline: as §1

Row | MIC80 [µM] | SMILES
3 | > 500 | C/C=C1/C=C(c2ccc(Br)cc2)C(=O)O1
4 | 500 (≈ 120 µg/mL) | O=C1OCC=C1c1ccc(Br)cc1

test system: Lichtheimia corymbifera; assay: Antifungal activity against Absidia corymbifera 272 after 24 hrs by microdilution method; type: functional; settings: Lichtheimia corymbifera, 272, 24 h
Outline: (§2)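 Filamentous strains held on Sabouraud dextrose agar. NCCLS M27-A broth microdilution in RPMI 1640 with L-glutamine and 0.165 M MOPS, pH 7.0. DMSO diluent ≤2% final; twofold dilutions 500–0.48. Inoculum 5 × 10³ ± 0.2 cfu mL⁻¹ final.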

Row | MIC80 [µM] | SMILES
5 | > 500 | C/C=C1/C=C(c2ccc(Br)cc2)C(=O)O1
6 | 500 (≈ 120 µg/mL) | O=C1OCC=C1c1ccc(Br)cc1

test system: Trichophyton mentagrophytes; assay: Antifungal activity against Trichophyton mentagrophytes 445 after 72 hrs by microdilution method; type: functional; settings: Trichophyton mentagrophytes, 445, 72 h
Outline: (§3)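 Dermatophyte held on Sabouraud dextrose agar. M27-A microdilution in MOPS-buffered (0.165 M, pH 7.0) RPMI 1640 with L-glutamine. DMSO ≤2% final; twofold dilutions 500–0.48. Inoculum 5 × 10³ ± 0.2 cfu mL⁻¹ final. Incubated at 35 °C; MIC read visually at 72 and 120 h as 80% inhibition of control growth; determined twice in duplicate.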

Row | MIC80 [µM] | SMILES
7 | 31.2 (≈ 8.28 µg/mL) | C/C=C1/C=C(c2ccc(Br)cc2)C(=O)O1
8 | 250 (≈ 59.8 µg/mL) | O=C1OCC=C1c1ccc(Br)cc1

test system: Nakaseomyces glabratus; assay: Antifungal activity against Candida glabrata 20/I after 48 hrs by microdilution method; type: functional; settings: not given; outline: as §1

Row | MIC80 [µM] | SMILES
9 | > 500 | C/C=C1/C=C(c2ccc(Br)cc2)C(=O)O1
10 | 500 (≈ 120 µg/mL) | O=C1OCC=C1c1ccc(Br)cc1

test system: Candida tropicalis; assay: Antifungal activity against Candida tropicalis 156 after 24 hrs by microdilution method; type: functional; settings: Candida tropicalis, 156, 24 h; outline: as §1

Row | MIC80 [µM] | SMILES
11 | > 500 | C/C=C1/C=C(c2ccc(Br)cc2)C(=O)O1
12 | 250 (≈ 59.8 µg/mL) | O=C1OCC=C1c1ccc(Br)cc1

test system: HeLa S3; assay: Cytostatic activity against human HeLaS3 cells after 48 hrs by XTT assay; settings: hela s3

Row | IC50 | SMILES
13 | Not Active | C/C=C1/C=C(c2ccc(Br)cc2)C(=O)O1
14 | Not Active | O=C1OCC=C1c1ccc(Br)cc1

test system: CCRF-CEM; assay: Cytostatic activity against human CCRF-CEM cells after 72 hrs by XTT assay; type: functional, cell-based; settings: ccrf-cem
Outline: (§4)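 Leukemia cells (L1210 ATCC CCL 219, CCRF-CEM ATCC CCL 119, HL-60 ATCC CCL 240) grown in 24-well plates in RPMI 1640 with fetal calf serum. Growth assessed 72 h after drug addition. Viability measured by XTT spectrophotometric assay; potency given as IC50.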

Row | IC50 | SMILES
15 | Not Active | C/C=C1/C=C(c2ccc(Br)cc2)C(=O)O1
16 | Not Active | O=C1OCC=C1c1ccc(Br)cc1

test system: Nakaseomyces glabratus; assay: Antifungal activity against Candida glabrata 20/I after 24 hrs by microdilution method; type: functional; settings: not given; outline: as §1

Row | MIC80 [µM] | SMILES
17 | > 500 | C/C=C1/C=C(c2ccc(Br)cc2)C(=O)O1
18 | 500 (≈ 120 µg/mL) | O=C1OCC=C1c1ccc(Br)cc1

test system: Pichia kudriavzevii; assay: Antifungal activity against Candida krusei E28 after 24 hrs by microdilution method; type: functional; settings: E28, 24 h; outline: as §1

Row | MIC80 [µM] | SMILES
19 | > 500 | C/C=C1/C=C(c2ccc(Br)cc2)C(=O)O1
20 | 250 (≈ 59.8 µg/mL) | O=C1OCC=C1c1ccc(Br)cc1

test system: Clavispora lusitaniae; assay: Antifungal activity against Candida lusitaniae 2446/I after 48 hrs by microdilution method; type: functional; settings: not given; outline: as §1

Row | MIC80 [µM] | SMILES
21 | > 500 | C/C=C1/C=C(c2ccc(Br)cc2)C(=O)O1
22 | 500 (≈ 120 µg/mL) | O=C1OCC=C1c1ccc(Br)cc1

test system: Candida albicans; assay: Antifungal activity against Candida albicans ATCC 44859 after 24 hrs by microdilution method; type: functional; settings: ATCC 44859, 24 h; outline: as §1

Row | MIC80 [µM] | SMILES
23 | 250 (≈ 66.3 µg/mL) | C/C=C1/C=C(c2ccc(Br)cc2)C(=O)O1
24 | 250 (≈ 59.8 µg/mL) | O=C1OCC=C1c1ccc(Br)cc1

test system: Pichia kudriavzevii; assay: Antifungal activity against Candida krusei ATCC 6258 after 24 hrs by microdilution method; type: functional; settings: ATCC 6258, 24 h; outline: as §1

Row | MIC80 [µM] | SMILES
25 | > 500 | C/C=C1/C=C(c2ccc(Br)cc2)C(=O)O1
26 | 250 (≈ 59.8 µg/mL) | O=C1OCC=C1c1ccc(Br)cc1

test system: Lichtheimia corymbifera; assay: Antifungal activity against Absidia corymbifera 272 after 48 hrs by microdilution method; type: functional; settings: Lichtheimia corymbifera, 272, 48 h; outline: as §2

Row | MIC80 [µM] | SMILES
27 | > 500 | C/C=C1/C=C(c2ccc(Br)cc2)C(=O)O1
28 | 500 (≈ 120 µg/mL) | O=C1OCC=C1c1ccc(Br)cc1

test system: L1210; assay: Cytostatic activity against mouse L1210 cells after 72 hrs by XTT assay; type: functional, cell-based; settings: l1210; outline: as §4

Row | IC50 | SMILES
29 | Not Active | C/C=C1/C=C(c2ccc(Br)cc2)C(=O)O1
30 | Not Active | O=C1OCC=C1c1ccc(Br)cc1

test system: Candida parapsilosis; assay: Antifungal activity against Candida parapsilosis ATCC 22019 after 48 hrs by microdilution method; type: functional; settings: Lodderomyces parapsilosis, ATCC 22019, 48 h; outline: as §1

Row | MIC80 [µM] | SMILES
31 | > 500 | C/C=C1/C=C(c2ccc(Br)cc2)C(=O)O1
32 | 500 (≈ 120 µg/mL) | O=C1OCC=C1c1ccc(Br)cc1

test system: Trichophyton mentagrophytes; assay: Antifungal activity against Trichophyton mentagrophytes 445 after 120 hrs by microdilution method; type: functional; settings: Trichophyton mentagrophytes, 445, 120 h; outline: as §3

Row | MIC80 [µM] | SMILES
33 | 31.2 (≈ 8.28 µg/mL) | C/C=C1/C=C(c2ccc(Br)cc2)C(=O)O1
34 | 250 (≈ 59.8 µg/mL) | O=C1OCC=C1c1ccc(Br)cc1

test system: Candida albicans; assay: Antifungal activity against Candida albicans ATCC 90028 after 24 hrs by microdilution method; type: functional; settings: ATCC 90028, 24 h; outline: as §1

Row | MIC80 [µM] | SMILES
35 | > 500 | C/C=C1/C=C(c2ccc(Br)cc2)C(=O)O1
36 | 500 (≈ 120 µg/mL) | O=C1OCC=C1c1ccc(Br)cc1

test system: HL-60; assay: Cytostatic activity against human HL60 cells after 72 hrs by XTT assay; type: functional, cell-based; settings: hl-60; outline: as §4

Row | IC50 | SMILES
37 | Not Active | C/C=C1/C=C(c2ccc(Br)cc2)C(=O)O1
38 | Not Active | O=C1OCC=C1c1ccc(Br)cc1

test system: Aspergillus fumigatus; assay: Antifungal activity against Aspergillus fumigatus 231 after 24 hrs by microdilution method; type: functional; settings: Aspergillus fumigatus, 231, 24 h; outline: as §2

Row | MIC80 [µM] | SMILES
39 | > 500 | C/C=C1/C=C(c2ccc(Br)cc2)C(=O)O1
40 | 250 (≈ 59.8 µg/mL) | O=C1OCC=C1c1ccc(Br)cc1

test system: Trichosporon beigelii; assay: Antifungal activity against Trichosporon beigelii 1188 after 24 hrs by microdilution method; type: functional; settings: Trichosporon beigelii, 1188, 24 h; outline: as §1

Row | MIC80 [µM] | SMILES
41 | > 500 | C/C=C1/C=C(c2ccc(Br)cc2)C(=O)O1
42 | 250 (≈ 59.8 µg/mL) | O=C1OCC=C1c1ccc(Br)cc1

test system: Pichia kudriavzevii; assay: Antifungal activity against Candida krusei ATCC 6258 after 48 hrs by microdilution method; type: functional; settings: ATCC 6258, 48 h; outline: as §1

Row | MIC80 [µM] | SMILES
43 | > 500 | C/C=C1/C=C(c2ccc(Br)cc2)C(=O)O1
44 | 500 (≈ 120 µg/mL) | O=C1OCC=C1c1ccc(Br)cc1

test system: Candida parapsilosis; assay: Antifungal activity against Candida parapsilosis ATCC 22019 after 24 hrs by microdilution method; type: functional; settings: Lodderomyces parapsilosis, ATCC 22019, 24 h; outline: as §1

Row | MIC80 [µM] | SMILES
45 | > 500 | C/C=C1/C=C(c2ccc(Br)cc2)C(=O)O1
46 | 250 (≈ 59.8 µg/mL) | O=C1OCC=C1c1ccc(Br)cc1

test system: Candida albicans; assay: Antifungal activity against Candida albicans ATCC 44859 after 48 hrs by microdilution method; type: functional; settings: ATCC 44859, 48 h; outline: as §1

Row | MIC80 [µM] | SMILES
47 | > 500 | C/C=C1/C=C(c2ccc(Br)cc2)C(=O)O1
48 | 250 (≈ 59.8 µg/mL) | O=C1OCC=C1c1ccc(Br)cc1

test system: Trichosporon beigelii; assay: Antifungal activity against Trichosporon beigelii 1188 after 48 hrs by microdilution method; type: functional; settings: Trichosporon beigelii, 1188, 48 h; outline: as §1

Row | MIC80 [µM] | SMILES
49 | > 500 | C/C=C1/C=C(c2ccc(Br)cc2)C(=O)O1
50 | 500 (≈ 120 µg/mL) | O=C1OCC=C1c1ccc(Br)cc1

test system: Pichia kudriavzevii; assay: Antifungal activity against Candida krusei E28 after 48 hrs by microdilution method; type: functional; settings: E28, 48 h; outline: as §1

Row | MIC80 [µM] | SMILES
51 | > 500 | C/C=C1/C=C(c2ccc(Br)cc2)C(=O)O1
52 | 500 (≈ 120 µg/mL) | O=C1OCC=C1c1ccc(Br)cc1

test system: Aspergillus fumigatus; assay: Antifungal activity against Aspergillus fumigatus 231 after 48 hrs by microdilution method; type: functional; settings: Aspergillus fumigatus, 231, 48 h; outline: as §2

Row | MIC80 [µM] | SMILES
53 | > 500 | C/C=C1/C=C(c2ccc(Br)cc2)C(=O)O1
54 | 500 (≈ 120 µg/mL) | O=C1OCC=C1c1ccc(Br)cc1

test system: Candida tropicalis; assay: Antifungal activity against Candida tropicalis 156 after 48 hrs by microdilution method; type: functional; settings: Candida tropicalis, 156, 48 h; outline: as §1

Row | MIC80 [µM] | SMILES
55 | > 500 | C/C=C1/C=C(c2ccc(Br)cc2)C(=O)O1
56 | 500 (≈ 120 µg/mL) | O=C1OCC=C1c1ccc(Br)cc1
